Experimental data as given in paper PMC9668306 (Science Advances, 2022).
Entries after “also recorded” stand apart in the source; their conditions may differ.

Columns and labels:
[1] = cited from earlier work
[2] = 31 of 47 patients who received 2 weeks or more of DON therapy; cited from earlier work
[3] = biological target: T1, glutaminase enzyme (GLS-1) (Homo sapiens, UniProt O94925); assay: GLS-1 inhibition, [3H]-glutamine radiolabel enzymatic assay; format: biochemical
T1 sequence (O94925 55-669): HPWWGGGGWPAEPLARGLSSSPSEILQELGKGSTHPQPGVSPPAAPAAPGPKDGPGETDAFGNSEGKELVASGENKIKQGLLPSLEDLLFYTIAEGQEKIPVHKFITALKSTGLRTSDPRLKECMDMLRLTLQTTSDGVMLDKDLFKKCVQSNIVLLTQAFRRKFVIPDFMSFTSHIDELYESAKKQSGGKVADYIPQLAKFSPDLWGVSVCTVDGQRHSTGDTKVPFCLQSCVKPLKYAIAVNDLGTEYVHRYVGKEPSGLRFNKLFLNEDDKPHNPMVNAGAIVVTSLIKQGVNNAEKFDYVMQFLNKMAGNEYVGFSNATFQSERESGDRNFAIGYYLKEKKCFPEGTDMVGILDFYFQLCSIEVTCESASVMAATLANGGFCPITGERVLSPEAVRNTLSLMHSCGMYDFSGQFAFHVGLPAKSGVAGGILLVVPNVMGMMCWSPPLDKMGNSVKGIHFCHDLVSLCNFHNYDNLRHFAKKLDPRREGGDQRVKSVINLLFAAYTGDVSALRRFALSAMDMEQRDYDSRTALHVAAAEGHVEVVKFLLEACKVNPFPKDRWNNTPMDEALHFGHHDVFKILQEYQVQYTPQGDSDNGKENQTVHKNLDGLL

[4] = system: EL4 tumors; assay: Antitumor efficacy, intravenous cohort, EL4 tumors; format: in vivo, C57BL/6/CES1-/- mice; settings: 1 mg/kg DON eq. intravenously, 5 days per week for 2 weeks
Summary of the method: (§1)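 EL4 cells (0.3 × 10^6) were given s.c. in the right flank. At a mean tumour volume of about 400 mm3, mice were randomised (n = 8) to vehicle, parent drug 1 mg/kg or test compound 1 mg/kg DON equivalent, i.v., 5 days/week for 2 weeks. Tumour volume (calipers, […]), body weight and mortality were tracked; euthanasia followed IACUC tumour-volume or weight-loss guidelines.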

[5] = system: FGAR; assay: Tumor target engagement: tumor FGAR; format: in vivo, C57BL/6/CES1-/- mice; settings: EL4 tumor, 1 hour after s.c. dose (DRP-104 2.6 mg/kg, DON 0.3 mg/kg)
[6] = system: P493B lymphoma cells; assay: P493B lymphoma cell viability assay; format: cell-based; settings: 72 h
[7] = GI histopathology and scoring; format: in vivo, C57BL/6/CES1-/- mice; settings: for GI histology (in words): 1 mg/kg DON eq. IV, end of treatment
[8] = Complete blood count; format: in vivo, C57BL/6/CES1-/- mice; settings: Avg of 3 animals, 1 mg/kg (eq.) iv, normal range 1.06-56.08
Summary of the method: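 In the EL4 i.v. cohort (vehicle, parent drug or test compound at 1 mg/kg DON equivalent, 5 days/week for 2 weeks), mice remaining at the end of treatment were sacrificed and blood was collected for a complete blood count.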

[9] = Tolerability, intravenous cohort; format: in vivo, C57BL/6/CES1-/- mice
Summary of the method: as §1

[10] = biological target: T2, GLS-1 (Mus musculus, UniProt D3Z7P3); assay: Tumor target engagement: tumor GLS-1 activity; format: in vivo, C57BL/6/CES1-/- mice; settings: EL4 tumor, 1 hour after s.c. dose
T2 sequence (D3Z7P3 55-674): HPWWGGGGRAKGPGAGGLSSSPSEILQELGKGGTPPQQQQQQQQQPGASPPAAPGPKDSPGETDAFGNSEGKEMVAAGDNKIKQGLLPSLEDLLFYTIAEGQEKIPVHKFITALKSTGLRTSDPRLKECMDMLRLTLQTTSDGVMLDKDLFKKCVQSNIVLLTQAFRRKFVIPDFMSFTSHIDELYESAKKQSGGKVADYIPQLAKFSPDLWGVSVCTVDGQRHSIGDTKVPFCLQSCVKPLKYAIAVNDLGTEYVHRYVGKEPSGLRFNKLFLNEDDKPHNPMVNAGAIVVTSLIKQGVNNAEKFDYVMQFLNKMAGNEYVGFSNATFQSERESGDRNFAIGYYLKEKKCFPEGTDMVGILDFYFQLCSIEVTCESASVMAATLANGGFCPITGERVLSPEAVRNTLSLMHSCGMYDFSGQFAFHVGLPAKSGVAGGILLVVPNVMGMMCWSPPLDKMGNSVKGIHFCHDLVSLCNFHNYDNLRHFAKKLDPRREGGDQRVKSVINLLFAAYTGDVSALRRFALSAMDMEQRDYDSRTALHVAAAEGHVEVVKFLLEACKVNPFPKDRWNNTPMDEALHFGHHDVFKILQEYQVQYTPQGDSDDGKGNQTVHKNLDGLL
Summary of the method: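 Test compound was dosed s.c. to EL4 tumor-bearing CES1−/− mice, and tumors were harvested 1 h post-dose. Tumor GLS-1 activity was quantified with a radiolabel-based enzymatic assay.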

[11] = Plasma stability, human plasma; format: in vitro ADME; settings: % remaining at 60 minutes, 37°C
[12] = PK of DRP-104, DON and M1 in EL4 tumor-bearing mice; format: in vivo, C57BL/6/CES1-/- mice; settings: for intact DRP-104 concentration: BLQ = below the limit of quantitation
[13] = system: MC38 tumors; assay: Anti-PD-1 combination study, MC38 tumors; format: in vivo, C57BL/6/CES1-/- mice; settings: MC38 tumor-bearing mice, same regimens
Summary of the method: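 Mice (4 male, 3 female per group, n = 7) got 5 × 10^5 MC38 cells s.c. in the right flank and were randomised at about 400 mm3 (about day 10). Arms: vehicle; anti-PD-1 100 μg i.p. on days 10, 12, 14 and 16; test compound 0.8 mg/kg s.c., 5 days/week for 4 weeks; combination. Endpoint: tumour >4000 mm3, ulceration, necrosis or functional deficit.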

[14] = Body weight in MC38 anti-PD-1 combination study; format: in vivo, C57BL/6/CES1-/- mice; settings: MC38 tumor-bearing mice, throughout the experiment
[15] = system: EL4 tumors; assay: 13C5-glutamine flux analysis in EL4 tumors; format: in vivo, CES1-/- mice; settings: 0.3 mg/kg DON eq. s.c., vehicle 19.99%
[16] = DRP-104 stability in EL4 tumor homogenate with protease/esterase inhibitors; format: in vitro ADME, mouse; settings: no inhibitor, time 1 h
[17] = Tolerability, subcutaneous dosing cohort; format: in vivo, C57BL/6/CES1-/- mice; settings: 0.1, 0.3 and 1 mg/kg DON eq. subcutaneously
Summary of the method: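 EL4 tumour-bearing CES1−/− mice (0.3 × 10^6 cells s.c., right flank) received test compound at 0.1, 0.3 or 1 mg/kg DON equivalent s.c., 5 days/week. Tumour volume and body weight were recorded during dosing, with GI histology assessed alongside.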

[18] = GI tissue homogenate stability and DON release; format: in vitro ADME, C57BL/6/CES1-/- mouse; settings: C57BL/6/CES1-/-, mouse, GI tissue (jejunum) homogenate, pH 7.4
[19] = Metabolite identification; format: in vitro ADME, mouse; settings: 60-min incubation
[20] = system: EL4 tumors; assay: Antitumor efficacy, subcutaneous dosing cohort, EL4 tumors; format: in vivo, C57BL/6/CES1-/- mice; settings: 0.1, 0.3 and 1 mg/kg DON eq. subcutaneously, 5 days per week
Summary of the method: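 EL4 mouse lymphoma cells (0.3 × 10^6) were injected s.c. into the right flank of male and female C57BL/6/CES1−/− mice aged 6–8 weeks (25–30 g). Test compound was given s.c. at 0.1, 0.3 or 1 mg/kg DON equivalent, 5 days/week. Tumor length and width were measured by caliper, with volume = […]. Body weight and GI histology were tracked in parallel.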

[21] = Intestinal S9 fraction stability and DON release; format: in vitro ADME; settings: human
Summary of the method: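 Test compound at 10 μM was incubated with intestinal S9 fraction (final protein 1 mg/ml) at 37°C on an orbital shaker for 1 h, in triplicate. Reactions were quenched with three volumes of acetonitrile containing internal standard.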

[22] = Plasma stability, WT mouse plasma; format: in vitro ADME, WT C57BL/6 mouse; settings: C57BL/6, mouse
[23] = system: MC38 tumors; assay: CD8 depletion study, MC38 tumors; format: in vivo, C57BL/6/CES1-/- mice; settings: MC38, CD8+ T cell-depleting antibodies versus isotype
Summary of the method: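 MC38-bearing CES1−/− mice received anti-mouse CD8β (clone 53-5.8) or rat IgG1 isotype (clone HRPN), 5 mg/kg, the day before implantation, the day after and weekly thereafter; depletion was checked by flow cytometry. Test compound was given at 0.3 mg/kg DON equivalent s.c., 5 days/week, and individual tumour growth was followed.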

[24] = biological target: T3, recombinant CES1 enzyme (Homo sapiens, UniProt P23141); assay: Recombinant CES1 enzyme stability; format: in vitro ADME; settings: 20 μM, enzyme 10 μg/ml, up to 3 hours
T3 sequence (P23141 18-567): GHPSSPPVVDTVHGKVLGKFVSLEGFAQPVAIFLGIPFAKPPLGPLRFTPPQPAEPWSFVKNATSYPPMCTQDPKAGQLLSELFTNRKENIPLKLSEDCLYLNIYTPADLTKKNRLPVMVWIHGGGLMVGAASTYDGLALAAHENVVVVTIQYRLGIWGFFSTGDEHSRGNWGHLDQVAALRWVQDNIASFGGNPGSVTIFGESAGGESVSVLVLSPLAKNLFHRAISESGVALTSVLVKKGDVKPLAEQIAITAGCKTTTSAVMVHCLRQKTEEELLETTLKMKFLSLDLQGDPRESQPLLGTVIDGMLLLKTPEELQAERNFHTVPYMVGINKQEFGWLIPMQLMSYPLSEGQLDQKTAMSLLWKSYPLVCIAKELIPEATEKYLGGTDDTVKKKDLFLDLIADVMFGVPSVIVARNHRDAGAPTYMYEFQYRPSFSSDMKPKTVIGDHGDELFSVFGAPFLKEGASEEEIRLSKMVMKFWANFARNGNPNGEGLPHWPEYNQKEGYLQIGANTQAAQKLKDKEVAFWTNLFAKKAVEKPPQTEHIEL

COc1ccc(/C=C\c2cc(OC)c(OC)c(OC)c2)cc1OP(=O)(O)O [CA4P, combretastatin A4 phosphate]
tumor versus plasma delivery (in words) [1]: two- to threefold

[N-]=[N+]=CC(=O)CC[C@H](N)C(=O)O [DON, 6-Diazo-5-oxo-L-norleucine, reference compound]
patients with stable disease or regression [2]: 66%
IC50 [3]: 10 ± 0.3 µM
tumor response (in words) [4]: complete regression of the tumor
tumor FGAR increase versus vehicle [5]: > 80 fold
EC50 [6]: 4 ± 0.6 µM
GI histology (in words) [7]: severe GI toxicity
WBC [8]: 0.93 ± 0.18 K/uL
body weight reduction ([9]; 1 mg/kg intravenously, 5 days per week for 2 weeks): 20 to 30%
mice that required euthanasia based on IACUC weight loss guidelines ([9]; 1 mg/kg intravenously, 5 days/week for 2 weeks): 63%
tumor GLS-1 activity versus vehicle (in words) [10]: significant inhibition of tumor GLS-1 activity

CC(=O)N[C@@H](Cc1c[nH]c2ccccc12)C(=O)N[C@@H](CCC(=O)C=[N+]=[N-])C(=O)OC(C)C [DRP-104, isopropyl(S)-2-((S)-2-acetamido-3-(1H-indol-3-yl)-propanamido)-6-diazo-5-oxo-hexanoate]
remaining at 1 h, 20 μM [11]: > 90%
intact DRP-104 concentration ([12]; GI tissue): no DRP-104 was observed
AUC0-t ([12]; plasma, after DRP-104 2.6 mg/kg s.c., 2.6 mg/kg): 0.65 nmol hour/ml or nmol hour/g
intact DRP-104 concentration ([12]; tumor): no DRP-104 was observed
inhibition of GLS-1 (in words) ([3]; intact compound): inactive
tumor response (in words) [4]: complete regression of the tumor
survival (in words) [13]: enhanced survival compared to vehicle
effect on body weight (in words) [14]: no substantial effect on body weight
M+5 isotopologue share of the total glutamate pool [15]: 14.66%
tumor FGAR increase versus vehicle [5]: > 80 fold
% DRP-104 remaining [16]: 0%
overt toxicity (in words) [17]: No overt signs of toxicity
EC50 [6]: 10 ± 1.9 µM
GI histology (in words) [7]: improvement in all these parameters
GI morphology (in words) ([7]; 1 mg/kg DON eq. subcutaneously): mild lymphocytic infiltration
GI morphology (in words) ([7]; 0.1 and 0.3 mg/kg DON eq. subcutaneously): normal
remaining at 1 h, 20 μM [18]: 0%
metabolites found (MET-ID) ([19]; GI tissue homogenate): only the M1 metabolite
metabolites found (MET-ID) ([19]; tumor homogenate): both DON and M1 metabolite
deaths (in words) ([9]; 1 mg/kg DON eq. intravenously): no deaths were observed
body weight (in words) ([9]; 1 mg/kg DON eq. intravenously, 5 days per week for 2 weeks): maintained their body weight
tumor growth (in words) [20]: dose-dependent inhibition of tumor growth; also recorded: complete tumor regression at the higher two doses
remaining at 1 h, 10 μM [21]: 0%
remaining at 1 h, 20 μM [22]: 0%
dependence of efficacy on CD8+ T cells (in words) [23]: completely dependent
metabolism by recombinant CES1 (in words) [24]: CES1 was capable of metabolizing DRP-104 to M1 metabolite
tumor GLS-1 activity versus vehicle (in words) [10]: significant inhibition of tumor GLS-1 activity

CCCCCOC(=O)Nc1nc(=O)n([C@@H]2O[C@H](C)[C@@H](O)[C@H]2O)cc1F [capecitabine]
average 5-fluorouracil concentration in tumor versus adjacent healthy tissue [1]: 3.2 fold
